proCasp7 act = counter-screen: procaspase-7 (human) activation. recombinant procaspase-7, Ac-DEVD-pNA absorbance 405 nm; D23A/D198A/D206A triple mutant, cannot self-cleave; scale: DMSO 0, 5 µM enzyme 100. 0.093% of 330,000 active. P55210. activation, % at 8.5 µM. AID 463210;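 active = percent activation above the screen-wide mean plus 3 SD, cut at about 25% in these data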
Target sequence (P55210 whole entry D23A/D198A/D206A): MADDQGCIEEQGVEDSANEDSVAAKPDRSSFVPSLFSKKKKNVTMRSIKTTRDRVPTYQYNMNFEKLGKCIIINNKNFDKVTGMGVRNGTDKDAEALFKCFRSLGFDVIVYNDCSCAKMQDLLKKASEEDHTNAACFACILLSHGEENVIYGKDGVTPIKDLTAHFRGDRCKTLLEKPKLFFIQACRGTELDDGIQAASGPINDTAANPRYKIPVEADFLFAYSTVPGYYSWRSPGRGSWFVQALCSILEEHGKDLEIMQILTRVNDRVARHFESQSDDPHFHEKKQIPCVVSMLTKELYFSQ
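Assay system: Uncleavable procaspase-7 mutant enzyme / Input: 2 µM procaspase-7 mutant as dispensed / Dosing: single nominal 8.5 µM compound dose, 0.8% DMSO final / Timing: 1 h enzyme–compound preincubation and 2 h substrate reaction, both 25 °C / Detection: p-Nitroaniline absorbance at 405 nm, read at 0 and 120 min / Replication: singlicate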
bovine MsrA act = activates bovine MsrA enzyme. activation, % at 10.6 µM. AID 602163. 0.3% of 360,000 active. purified bovine MsrA, absorbance read-out; in the data active = activation above about 7.5%;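 also: 0% = vehicle and 100% = reference activator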
TbMetRS inhib = blocks T. brucei methionyl-tRNA synthetase activity. inhibition, % at 11.9 µM. AID 624268. 0.4% of 360,000 active. purified T. brucei MetRS, ATP depletion, Kinase-Glo luminescence;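 active = inhibition above a per-plate cutoff of the control wells' mean inhibition plus 3 SD, cut at about 5.5% in these data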;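 also: 0% = DMSO wells median and 100% = median of wells with control inhibitor compound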
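Test system – parasite MetRS enzyme · Reagent – substrates ATP, L-methionine and bulk Escherichia coli tRNA · Doses – 11.9 µM compound single dose, 0.9% DMSO · Times – 15 min enzyme-compound preincubation, 2 h reaction, 10 min detection, 25 °C · Signal – Kinase-Glo luminescence, ATP depletion format · Controls – DMSO-only wells as low control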
MsrA inh = inhibitors of bovine MsrA. purified bovine MsrA, absorbance read-out. inhibition, % at 15.5 µM. 0.75% of 360,000 active; in the data active = inhibition above about 4.5%;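 also: 0% = vehicle wells with enzyme and 100% = reference inhibitor wells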
procasp3 activ = activators of human procaspase-3 | P42574 | recombinant procaspase-3 D3A, Ac-DEVD-pNA absorbance 405 nm | activation, % at 8.5 µM | 0.11% of 330,000 active | AID 463141;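 active = activation above the mean of all tested compounds plus 3 SD, cut at about 21% in these data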;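 also: 0% = DMSO alone and 100% = DMSO wells spiked with extra 5 µM PC-3 D3A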
Target sequence (P42574 whole entry D9A/D28A/D175A): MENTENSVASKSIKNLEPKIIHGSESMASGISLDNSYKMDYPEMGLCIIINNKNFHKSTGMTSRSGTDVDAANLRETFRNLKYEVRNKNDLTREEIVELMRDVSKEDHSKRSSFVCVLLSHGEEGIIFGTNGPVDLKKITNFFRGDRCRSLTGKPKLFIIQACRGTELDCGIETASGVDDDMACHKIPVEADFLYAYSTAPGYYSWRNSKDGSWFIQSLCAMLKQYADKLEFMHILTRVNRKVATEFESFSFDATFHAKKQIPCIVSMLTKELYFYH
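Assay system – Procaspase-3 D3A mutant, all three cleavage aspartates alanine · Controls – DMSO-only low control, 5 µM PC-3 D3A high control · Schedule – 1 h compound preincubation, 2 h substrate hydrolysis at 25 °C · Signal – 405 nm absorbance of p-nitroaniline, reads at 0 and 120 min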
TbMetRS confirm = Trypanosoma brucei MetRS inhibition confirmed; shares compounds with TbMetRS inhib; T. brucei MetRS enzyme, luminescence (ATP depletion); inhibition, % at 11.9 µM; 93% of 1,400 active; in the data active = inhibition above about 7%
Jurkat tox = kills Jurkat cells in T. brucei MetRS counterscreen; inhibition, % at 8.3 µM; 12% of 1,400 active; shares compounds with TbMetRS inhib; Jurkat cells viability, ATP luminescence; in the data active = inhibition above about 15%;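 also: 0% = vehicle and 100% = reference inhibitor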
TbMetRS FP orth = T. brucei MetRS inhibition, orthogonal assay | inhibition, % at 11.9 µM | purified T. brucei MetRS, fluorescence polarization | shares compounds with TbMetRS inhib | 44% of 1,400 active; in the data active = inhibition above about 17%;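 also: 0% = vehicle wells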
* marks the source's active call; other numbers are inactive results; / = no result given. Hits are enriched below; roughly 1.5% of the tested compounds scored in any of these assays.

SMILES	proCasp7 act	bovine MsrA act	TbMetRS inhib	MsrA inh	procasp3 activ	TbMetRS confirm	Jurkat tox	TbMetRS FP orth
COC(=O)CC/C(O)=C1\C(=O)CC(C)(C)CC1=NCc1nc2ccccc2[nH]1	3	-4	48*	-1	6	67*	-4	35*
NS(=O)(=O)c1cccc(NC(=O)CSc2nc3ccc(Cl)cc3[nH]2)c1	3	-2	8.1*	-1	11	16*	-3	15
O=C(CCCC1=NS(=O)(=O)c2ccccc2N1)OCc1ccc(Cl)cc1	11	-5	20*	-1	4	44*	2	14
O=C(CNC(=O)C1COc2ccccc2O1)N/N=C/c1ccc(O)cc1O (centres undefined)	18	-1	12*	2	2	36*	52*	17*
O=C(CCC(=O)Nc1ccc(Cl)cc1Cl)NNC(=O)Nc1ccccc1	-2	-8	13*	-1	4	26*	0	6
O=[N+]([O-])c1ccc2c(c1)CCCO[C@]21O[C@H](CCO)C[C@H](O)[C@H]1O	/	/	/	-1	/	/	/	/
CN1CCCCC(NC(=O)C2CCCCC2)C1=O (centres undefined)	/	/	/	0	/	/	/	/
N#Cc1cc2c(nc1SCc1nc3ccccc3[nH]1)CCC2	-6	/	/	/	1	/	/	/
CNC(=S)NNC(=O)c1ccc(=O)n(Cc2ccc(Cl)cc2Cl)c1	-5	-4	7.8*	0	4	20*	11	7
CC1=NC2=CC=CC3=NC(C(Cl)(Cl)Cl)=NC(=N1)N23	/	/	/	1	/	/	/	/
N#Cc1ccc(S(=O)(=O)N2CCCc3nc(-c4ccc(F)cc4)ccc32)cc1	/	/	/	0	/	/	/	/
COc1ccc(CC(=O)OCC(=O)Nc2ccc(Br)cc2)cc1	1	-6	11*	-1	-8	31*	-9	25*
O=C(CSCc1ccc([N+](=O)[O-])cc1)N/N=C/c1cccnc1	-2	-3	9.2*	0	1	34*	-4	10
Cc1cc(Oc2cccc3c2S(=O)(=O)N([C@H](C)c2ccccc2)C[C@@H](COCc2ccccc2)O3)cc(C)c1C	/	/	/	0	/	/	/	/
C/C(N)=C(/C#N)C(=O)CSc1nnc(SCc2ccc(Cl)cc2)s1	6	-2	0	1	11	/	/	/
O=C(CN1C2=NCCCN2c2ccccc21)c1cccc(Br)c1	12	0	0	0	5	/	/	/
COc1cccc(C=NNC(=S)NC2CC3CCC2C3)c1O (centres undefined)	/	/	/	1	/	/	/	/
Oc1ccc(Br)cc1CNc1cnc2ccccc2c1	-7	-2	11*	0	-15	15*	40*	0
O=C(Nc1ccc(Cl)cc1)Nc1ccccc1C(=O)NCc1ccco1	5	-3	14*	0	1	20*	2	14
COc1ccccc1N1CCN(C(=O)C(=O)c2c(C)[nH]c3ccccc23)CC1	5	-6	6.6*	1	5	19*	1	4
O=C(NCc1nc2ccccc2[nH]1)C1=C[C@@H](c2ccc(Br)cc2)C[C@@H](OCCCCO)O1	4	-3	85*	-1	6	104*	1	106*
C[C@H](CO)N1C[C@H](C)[C@@H](CN(C)S(=O)(=O)c2cccs2)Oc2c(NC(=O)Nc3ccccc3)cccc2C1=O	-2	-2	20*	0	5	53*	-4	25*
Cc1ccccc1C(=O)N1CCC[C@@H]1C(=O)N1CCC[C@H]1C(=O)NCc1ccccc1	/	/	/	1	/	/	/	/
NC(=O)Nc1ccc(C(=O)OCC(=O)N2CCCC2=O)cc1	-10	-2	0	1	2	/	/	/
CN(C)/C=C(\C=N\OCc1ccc(Cl)cc1Cl)C(=O)Nc1ccc(Cl)c(Cl)c1	10	-2	66*	-1	-2	9.2*	-4	3
SMILES	proCasp7 act	bovine MsrA act	TbMetRS inhib	MsrA inh	procasp3 activ	TbMetRS confirm	Jurkat tox	TbMetRS FP orth
COc1ccc(-c2cc3ccc(O)cc3oc2=O)cc1OC	22	-4	0	3	15	/	/	/
O=C(N[C@H](C(=O)N1CCC[C@H]1C(=O)NCCc1ccccc1Cl)c1ccccc1)C1CC1	/	/	/	2	/	/	/	/
CCCCNC(=S)N(CCN(CC)CC)Cc1cc2cc3c(cc2[nH]c1=O)OCO3	2	-11	8.8*	3	-8	16*	5	8
O=C(CSc1ccc(-c2nc3ccccc3[nH]2)cn1)Nc1ccc(S(=O)(=O)NC2CC2)cc1	11	-3	64*	3	-8	69*	9	75*
CC1CCCN(CCCOc2ccc(Cl)cc2Br)C1 (centres undefined)	3	-9	11*	2	4	23*	9	4
O=c1[nH]nc(Cc2ccc(Cl)cc2Cl)c2ccccc12	-4	-2	8.2*	-1	10	39*	5	20*
CCc1nnc(NS(=O)(=O)c2ccc(Nc3ccc([N+](=O)[O-])c4nonc34)cc2)s1	3	1	7.0*	2	7	11*	-4	-3
CCOC(=O)c1cc(C)nc(SC)c1C#N	-3	-2	0	0	-8	/	/	/
COc1ccc(-c2nc(-c3ccccn3)ncc2S(C)(=O)=O)cc1	16	0	0	0	-2	/	/	/
CC(O)CN1C(=O)C(CC(=O)Nc2ccc(Cl)cc2)SC1=Nc1ccccc1 (centres undefined)	9	-1	27*	/	1	53*	2	22*
O=C(CSc1nc2ccccc2[nH]1)Nc1cccc(S(=O)(=O)N2CCOCC2)c1	5	-10	40*	-1	-3	40*	6	18*
O=C(c1ccc2c(=O)n(Cc3ccccc3)c(=S)[nH]c2c1)N1CCOCC1	-6	-3	0	1	5	/	/	/
CN(C)S(=O)(=O)c1cccc(NC(=O)CSc2nc3ccccc3[nH]2)c1	7	-5	6.2*	1	11	12*	12	5
Clc1ccc2[nH]c3c(NCCN4CCOCC4)ncnc3c2c1	2	-3	42*	0	-2	62*	3	26*
CCOC(=O)C1=C(C(=O)OCC)C2N(Cc3ccc(C#N)cc3)c3ccccc3[C@@]23C[C@@H](C(=O)OC)N(S(=O)(=O)c2ccc(OC)cc2)C3=N1 (some centres undefined)	/	/	/	2	/	/	/	/
